From BindingDB's records for doi:10.1016/j.bmcl.2009.08.036 (Glaxosmithkline, 2009)

Molecular target: T1, Oxysterols receptor LXR-beta (Homo sapiens, UniProt P55055)
T1 sequence (P55055 whole entry): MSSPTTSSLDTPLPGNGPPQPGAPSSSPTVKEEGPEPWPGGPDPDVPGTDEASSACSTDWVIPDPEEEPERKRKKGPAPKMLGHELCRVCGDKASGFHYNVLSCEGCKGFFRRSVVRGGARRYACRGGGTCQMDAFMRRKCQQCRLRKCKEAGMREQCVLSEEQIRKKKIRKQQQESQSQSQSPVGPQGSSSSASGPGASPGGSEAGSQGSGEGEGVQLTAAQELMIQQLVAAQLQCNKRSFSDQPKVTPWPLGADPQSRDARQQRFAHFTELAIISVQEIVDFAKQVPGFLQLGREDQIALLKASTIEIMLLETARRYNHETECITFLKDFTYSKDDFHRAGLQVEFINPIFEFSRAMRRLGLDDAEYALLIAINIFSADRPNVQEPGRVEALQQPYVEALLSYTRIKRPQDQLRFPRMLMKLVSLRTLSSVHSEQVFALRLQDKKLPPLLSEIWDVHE
Test: Agonist activity at human LXRbeta assessed as association of SRC1 to LXRbeta ligand binding domain by FRET based cell-free ligand sensing assay
Summary of the method: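 Cell-free FRET ligand-sensing assay measuring ligand-dependent recruitment of a 24-amino-acid steroid receptor coactivator 1 (SRC1) fragment to the LXR ligand-binding domain. Percent efficacy is expressed against the maximal agonist response of the reference agonist. Values are means of at least two experiments, standard deviation ≤10%.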

EC50: 0.026 µM
SMILES: O=C(O)C1CCCc2c(OCCCN(Cc3cccc(C(F)(F)F)c3Cl)CC(c3ccccc3)c3ccccc3)cccc21 (racemic) [(+/-)-5-(3-((2-chloro-3-(trifluoromethyl)benzyl)(2,2-diphenylethyl)amino)propoxy)-1,2,3,4-tetrahydronaphthalene-1-carboxylic acid]
